Data set [1] is described as follows: Inhibition of Escherichia coli N5-CAIR synthetase by phosphate assay. The method, boiled down:
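E. coli enzyme in 50 mM HEPES pH 7.5, 20 mM KCl, 6.0 mM MgCl2, 100 μM ATP, diluted saturated NaHCO3. Compound at eight concentrations, 0.78–100 μM, with 50 μM AIR added, run 5 min at room temperature. Quenched with malachite green reagent, A600 read after at least 15 min. IC50 taken from Hill fit between enzyme + AIR and no-AIR controls.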

A short description of data set [2]: Inhibition of Escherichia coli N5-CAIR synthetase using variable amounts of 5-aminoimidazole ribonucleotide or ATP by ATPase assay. In short, it runs like this: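 E. coli enzyme (168 ng) in 1 mL cuvette, 50 mM HEPES pH 7.5, 20 mM KCl, 6.0 mM MgCl2, 1.0 mM NaHCO3, PK/LDH coupling (0.2 mM NADH, 2.0 mM PEP, 4 U PK, 17 U LDH). Preincubated with ATP 3 min at 37 °C. ATP fixed 1.1 mM with AIR 5–250 μM, or AIR fixed 100 μM with ATP 5–250 μM. Start with AIR plus inhibitor (0–50 μM); A340 read at 37 °C.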

A short description of data set [3]: Chemical stability in aqueous solution assessed as compound decomposition after 45 mins. It is filed as physicochemical. The conditions noted are these: buffer, 0.75 h.
A short description of data set [4]: Inhibition of Escherichia coli N5-CAIR synthetase using variable amount of aminoimidazole ribonucleotide and fixed ATP by ATPase assay. The method, boiled down:
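PK/LDH-coupled assay at 37 °C in HEPES pH 7.5, KCl, MgCl2, 0.2 mM NADH, 2.0 mM PEP, 1.0 mM NaHCO3. ATP fixed at 1.1 mM and AIR varied 5–250 μM. Inhibitor at 0–50 μM added with AIR to start the reaction. NADH loss read at 340 nm, initial rate over the first 2 min. Mode from Lineweaver-Burk plots, Ki from slope replots.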

Data set [5] can be described thus: Inhibition of Escherichia coli N5-CAIR synthetase using variable amount of ATP and fixed aminoimidazole ribonucleotide by ATPase assay. In short, it runs like this:
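PK/LDH-coupled assay at 37 °C in HEPES pH 7.5, KCl, MgCl2, 0.2 mM NADH, 2.0 mM PEP, 1.0 mM NaHCO3. AIR fixed at 100 μM and ATP varied 5–250 μM. Inhibitor at 0–50 μM added with AIR to start the reaction. NADH loss followed at 340 nm, initial velocity over the first 2 min. Mode from Lineweaver-Burk plots, Ki from slope replots.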

Data set [6] deals with T1, Bifunctional phosphoribosylaminoimidazole carboxylase/phosphoribosylaminoimidazole succinocarboxamide synthetase (Homo sapiens) (UniProt P22234).
T1 sequence (whole entry): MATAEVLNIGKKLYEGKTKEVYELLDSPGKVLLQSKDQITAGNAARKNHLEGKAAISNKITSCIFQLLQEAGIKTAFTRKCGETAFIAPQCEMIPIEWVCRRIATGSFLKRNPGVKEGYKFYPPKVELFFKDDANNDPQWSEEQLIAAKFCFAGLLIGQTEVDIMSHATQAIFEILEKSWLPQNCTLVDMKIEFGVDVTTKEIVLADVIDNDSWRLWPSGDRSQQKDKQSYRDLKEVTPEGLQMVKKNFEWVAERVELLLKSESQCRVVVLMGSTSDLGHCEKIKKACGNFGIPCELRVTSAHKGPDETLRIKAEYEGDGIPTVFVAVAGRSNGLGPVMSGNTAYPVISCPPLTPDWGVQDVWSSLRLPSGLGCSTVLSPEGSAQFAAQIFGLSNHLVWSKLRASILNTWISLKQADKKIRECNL
The data set can be described thus: Inhibition of human AIR carboxylase: SAICAR synthetase at 200 uM by coupled assay. In short, it runs like this: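 Human bifunctional AIR carboxylase:SAICAR synthetase (>95% pure by SDS-PAGE); both activities measured together by coupled assay, as described for the chicken enzyme; compounds at 200 μM.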

A short description of data set [7]: Chemical stability in aqueous solution assessed as compound decomposition after 30 mins. The note with it: buffer, 0.5 h. It is filed as physicochemical.

Each structure is given as a SMILES string. pIC50, pKi: −log10 of the molar value. Calls of active or inactive are those of the source. The calls are words filed in the database; no cut-off is given here.

Broadly, the pIC50 is −log10 of the IC50, conventionally taken in molar units. Lower therefore signals a large IC50. In data set [1], `Cc1cc(NC2(O)C(=O)c3ccccc3C2=O)n(C)n1` gave a pIC50 of 5.11.

On to `O=C(NC1(O)C(=O)c2ccccc2C1=O)c1cccc2c1-c1ccccc1C2=O`, for which the negative-log IC50 (pIC50) in data set [1] was 5.06.

In data set [1], `CN1CCN(CN2C(=O)C(=O)c3ccccc32)CC1` gave a pIC50 of 4.43.

Regarding `Cc1nc(NC2(O)C(=O)c3ccccc3C2=O)cs1`, the Ki result in data set [2] was “Not Active”. The Stability entry in data set [3] is given as “Unstable”. For the same compound, the negative logarithm of the IC50 (pIC50) in data set [1] is 5.25.

Take `CCOC(=O)C1CCN(CN2C(=O)C(=O)c3ccccc32)CC1`: the negative-log IC50 (pIC50) in data set [1] was 4.66.

Broadly, the pKi is −log10 of the Ki, conventionally taken in molar units. On to `CCOC(=O)c1noc(C)c1-c1csc(CS(=O)(=O)c2ccc(Cl)cc2)n1`, for which the figures for the negative logarithm of the Ki (pKi) in data set [4] and in data set [5] were 4.21 and 4.37, respectively. Further, the negative logarithm of the IC50 (pIC50) in data set [1] was 5.00. In data set [6], the result was inactive.

As for `COc1cc(C(F)(F)F)c(C(=O)NC2(O)C(=O)c3ccccc3C2=O)cn1`, the pIC50 in data set [1] is 4.77.

Take `COc1cscc1C(=O)NC1(O)C(=O)c2ccccc2C1=O`: the pIC50 in data set [1] is 4.77.

`O=C1C(=O)N(CN2CCOCC2)c2ccc(Br)cc21`: the negative logarithm of the IC50 (pIC50) in data set [1] was 4.64.

As to `CCN(CC)C(=O)CN1C(=O)C(=O)c2ccccc21`, the pKi in data set [4] was 4.54; in data set [5] it was 4.40. In data set [1], this compound showed a negative-log IC50 (pIC50) of 4.98. Also, the result in data set [6] was inactive.

`Cc1nonc1NC1(O)C(=O)c2ccccc2C1=O`: the Ki result in data set [2] is “Not Active”. Also, the Stability result in data set [7] is on record as “Unstable”. The compound further showed a pIC50 in data set [1] of 5.64.

Take `O=C1C(=O)N(CN2CCN(CN3C(=O)C(=O)c4ccccc43)C2)c2ccccc21`: the pIC50 in data set [1] was 4.16.

Turning to `O=C1Nc2ccc(OC(F)(F)F)cc2C1=O`, in data set [1], the pIC50 is 4.72.

Turning to `Cc1cc2nc3c(=O)[nH]c(=O)nc-3n(C[C@H](O)[C@H](O)[C@H](O)CO)c2cc1C`, the pKi was 4.09 in data set [4] and 3.91 in data set [5]. Further, the pIC50 in data set [1] is 4.70. The outcome in data set [6] was inactive.

These data come from ChEMBL document CHEMBL1139237, “Identification of inhibitors of N5-carboxyaminoimidazole ribonucleotide synthetase by high-throughput screening” (Bioorg Med Chem, 2009).
